Key:
Staphylococcus aureus [1] = experiment: Inhibition of biofilm formation in methicillin-resistant Staphylococcus aureus BAA 44 at 150 uM after 24 hrs by crystal violet staining-based assay relative to control; format: functional; settings: BAA 44, 24 h
Procedure, shortened: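 Static biofilm development in MRSA, read out by crystal violet staining against an untreated control. Initial screen at 150 μM. Inhibitors then went to dose-response, with IC50 taken as the concentration giving 50% inhibition of biofilm growth. Induction was judged at 50 μM: under 50% induction counted as "inducer", over 50% as "strong inducer".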

Escherichia coli [2] = experiment: Inhibition of biofilm formation in Escherichia coli K-12 ER2718 at 150 uM after 24 hrs by crystal violet staining-based assay relative to control; format: functional; settings: K-12 ER2718, 24 h
Escherichia coli [3] = experiment: Antimicrobial activity against Escherichia coli K-12 ER2718 assessed as effect on planktonic growth at IC50 after 2 to 24 hrs by colony count method; format: organism-based
Staphylococcus aureus [4] = experiment: Inhibition of biofilm formation in Staphylococcus aureus 29213 at 150 uM after 24 hrs by crystal violet staining-based assay relative to control; format: functional; settings: Staphylococcus aureus, 29213, 24 h
Staphylococcus aureus [5] = experiment: Antimicrobial activity against Staphylococcus aureus 29213 assessed as effect on planktonic growth at IC50 after 2 to 24 hrs; format: organism-based; settings: in vivo
Staphylococcus aureus [6] = experiment: Antimicrobial activity against methicillin-resistant Staphylococcus aureus BAA 44 assessed as effect on planktonic growth at IC50 after 2 to 24 hrs; format: organism-based; settings: in vivo
Acinetobacter baumannii [7] = experiment: Antimicrobial activity against Acinetobacter baumannii 19606 assessed as effect on planktonic growth at IC50 after 2 to 24 hrs by colony count method; parameters: species or system ATCC 19606
Staphylococcus aureus [8] = experiment: Antimicrobial activity against methicillin-resistant Staphylococcus aureus BAA 44 assessed as effect on planktonic growth at IC50 after 2 to 24 hrs by colony count method; format: organism-based; settings: in vivo
Escherichia coli [9] = experiment: Antimicrobial activity against Escherichia coli K-12 ER2718 assessed as effect on planktonic growth at IC50 after 2 to 24 hrs; format: organism-based
Acinetobacter baumannii [10] = experiment: Antimicrobial activity against Acinetobacter baumannii 19606 assessed as effect on planktonic growth at IC50 after 2 to 24 hrs; parameters: species or system ATCC 19606
Staphylococcus aureus [11] = experiment: Antimicrobial activity against Staphylococcus aureus 29213 assessed as effect on planktonic growth at IC50 after 2 to 24 hrs by colony count method; format: organism-based; settings: in vivo
Acinetobacter baumannii [12] = experiment: Inhibition of biofilm formation in Acinetobacter baumannii 19606 at 150 uM after 24 hrs by crystal violet staining-based assay relative to control; format: functional; settings: ATCC 19606 = CIP 70.34 = JCM 6841, 24 h
Escherichia coli [13] = experiment: Antimicrobial activity against Escherichia coli K-12 ER2718 assessed as effect on planktonic growth at PC75 after 2 to 24 hrs; format: organism-based; settings: in vivo
Escherichia coli [14] = experiment: Antimicrobial activity against Escherichia coli K-12 ER2718 assessed as effect on planktonic growth at PC50 after 2 to 24 hrs; format: organism-based
Escherichia coli [15] = experiment: Antimicrobial activity against Escherichia coli K-12 ER2718 assessed as effect on planktonic growth at 50 uM after 2 to 24 hrs; format: organism-based
Procedure, shortened: (§1)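 Growth curve analysis of planktonic bacteria with each biofilm inducer at 50 μM, used to assess toxicity.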

Escherichia coli [16] = experiment: Antimicrobial activity against Escherichia coli K-12 ER2718 assessed as effect on planktonic growth at PC75 after 2 to 24 hrs by colony count method; format: organism-based; settings: in vivo
Escherichia coli [17] = experiment: Antimicrobial activity against Escherichia coli K-12 ER2718 assessed as effect on planktonic growth at PC50 after 2 to 24 hrs by colony count method; format: organism-based; settings: in vivo
Escherichia coli [18] = experiment: Antimicrobial activity against Escherichia coli K-12 ER2718 assessed as effect on planktonic growth at PC25 after 2 to 24 hrs; format: organism-based
Escherichia coli [19] = experiment: Antimicrobial activity against Escherichia coli K-12 ER2718 assessed as effect on planktonic growth at PC25 after 2 to 24 hrs by colony count method; format: organism-based
Escherichia coli [20] = experiment: Induction of biofilm formation in Escherichia coli K-12 ER2718 at 50 uM after 24 hrs by crystal violet staining-based assay relative to control; format: functional
Procedure, shortened: (§2)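 Static biofilm assay with compounds at 50 μM and crystal violet read-out, relative to an untreated control. Compounds increasing biofilm by less than 50% were called inducers, and by more than 50% strong inducers.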

Staphylococcus aureus [21] = experiment: Induction of biofilm formation in Staphylococcus aureus 29213 at 50 uM after 24 hrs by crystal violet staining-based assay relative to control; format: functional; procedure, shortened: as §2
Staphylococcus aureus [22] = experiment: Antimicrobial activity against Staphylococcus aureus 29213 assessed as effect on planktonic growth at 50 uM after 2 to 24 hrs; format: organism-based; procedure, shortened: as §1
Staphylococcus aureus [23] = experiment: Antimicrobial activity against Staphylococcus aureus 29213 assessed as effect on planktonic growth at PC75 after 2 to 24 hrs; format: organism-based; settings: in vivo
Staphylococcus aureus [24] = experiment: Antimicrobial activity against Staphylococcus aureus 29213 assessed as effect on planktonic growth at PC50 after 2 to 24 hrs; format: organism-based; settings: in vivo
Staphylococcus aureus [25] = experiment: Antimicrobial activity against Staphylococcus aureus 29213 assessed as effect on planktonic growth at PC75 after 2 to 24 hrs by colony count method; format: organism-based; settings: in vivo
Staphylococcus aureus [26] = experiment: Antimicrobial activity against Staphylococcus aureus 29213 assessed as effect on planktonic growth at PC50 after 2 to 24 hrs by colony count method; format: organism-based; settings: in vivo
Staphylococcus aureus [27] = experiment: Antimicrobial activity against Staphylococcus aureus 29213 assessed as effect on planktonic growth at PC25 after 2 to 24 hrs; format: organism-based; settings: in vivo
Staphylococcus aureus [28] = experiment: Antimicrobial activity against Staphylococcus aureus 29213 assessed as effect on planktonic growth at PC25 after 2 to 24 hrs by colony count method; format: organism-based; settings: in vivo

SMILES | inhibition at 150 µM (Staphylococcus aureus [1]) [%] | inhibition at 150 µM (Escherichia coli [2]) [%] | Activity (Escherichia coli [3]) | inhibition at 150 µM (Staphylococcus aureus [4]) [%] | Activity (Staphylococcus aureus [5]) | Activity (Staphylococcus aureus [6]) | Activity (Acinetobacter baumannii [7]) | Activity (Staphylococcus aureus [8]) | Activity (Escherichia coli [9]) | Activity (Acinetobacter baumannii [10]) | Activity (Staphylococcus aureus [11]) | inhibition at 150 µM (Acinetobacter baumannii [12]) [%] | other results
O=C(NCCn1cc(Cc2csc3ccccc23)nn1)c1ccccc1 | < 5 | 14 | Non-toxic | < 5 | Non-toxic | Non-toxic | Non-toxic | Non-toxic | Non-toxic | Non-toxic | Non-toxic | < 5 | –
CCCCCCNC(=O)Cn1cc(Cc2csc3ccccc23)nn1 | < 5 | < 5 | Non-toxic | < 5 | Non-toxic | Non-toxic | Non-toxic | Non-toxic | Non-toxic | Non-toxic | Non-toxic | 20 | –
COc1ccc(CNC(=O)Cn2cc(Cc3csc4ccccc34)nn2)cc1 | < 5 | < 5 | Non-toxic | < 5 | Non-toxic | Non-toxic | Non-toxic | Non-toxic | Non-toxic | Non-toxic | Non-toxic | 20 | –
CCCCCCc1ccc(C(=O)NCCn2cc(Cc3c(Br)[nH]c4ccccc34)nn2)cc1 | 25 | – | Non-toxic | 40 | Non-toxic | Non-toxic | Non-toxic | Non-toxic | Non-toxic | Non-toxic | Non-toxic | 22 | Activity (Escherichia coli [13]): Non-toxic; Activity (Escherichia coli [14]): Non-toxic; Activity (Escherichia coli [15]): Non-toxic; Activity (Escherichia coli [16]): Non-toxic; Activity (Escherichia coli [17]): Non-toxic; Activity (Escherichia coli [18]): Non-toxic; Activity (Escherichia coli [19]): Non-toxic; Activity (Escherichia coli [20]): <50%
O=C(NCCn1cc(Cc2csc3ccccc23)nn1)c1ccccc1F | < 5 | < 5 | Non-toxic | – | Non-toxic | Non-toxic | Non-toxic | Non-toxic | Non-toxic | Non-toxic | Non-toxic | < 5 | Activity (Staphylococcus aureus [21]): >50%; Activity (Staphylococcus aureus [22]): Non-toxic; Activity (Staphylococcus aureus [23]): Non-toxic; Activity (Staphylococcus aureus [24]): Non-toxic; Activity (Staphylococcus aureus [25]): Non-toxic; Activity (Staphylococcus aureus [26]): Non-toxic; Activity (Staphylococcus aureus [27]): Non-toxic; Activity (Staphylococcus aureus [28]): Non-toxic
CCCCCCNC(=O)Cn1cc(Cc2c[nH]c3ccccc23)nn1 | < 5 | – | Non-toxic | < 5 | Non-toxic | Non-toxic | Non-toxic | Non-toxic | Non-toxic | Non-toxic | Non-toxic | 25 | Activity (Escherichia coli [13]): Non-toxic; Activity (Escherichia coli [14]): Non-toxic; Activity (Escherichia coli [15]): Non-toxic; Activity (Escherichia coli [16]): Non-toxic; Activity (Escherichia coli [17]): Non-toxic; Activity (Escherichia coli [18]): Non-toxic; Activity (Escherichia coli [19]): Non-toxic; Activity (Escherichia coli [20]): <50%
O=C(Cn1cc(Cc2c[nH]c3ccccc23)nn1)Nc1ccccc1 | < 5 | – | Non-toxic | < 5 | Non-toxic | Non-toxic | Non-toxic | Non-toxic | Non-toxic | Non-toxic | Non-toxic | < 5 | Activity (Escherichia coli [13]): Non-toxic; Activity (Escherichia coli [14]): Non-toxic; Activity (Escherichia coli [15]): Non-toxic; Activity (Escherichia coli [16]): Non-toxic; Activity (Escherichia coli [17]): Non-toxic; Activity (Escherichia coli [18]): Non-toxic; Activity (Escherichia coli [19]): Non-toxic; Activity (Escherichia coli [20]): <50%
CCCCCCc1ccc(C(=O)NCCn2cc(Cc3csc4ccccc34)nn2)cc1 | < 5 | < 5 | Non-toxic | < 5 | Non-toxic | Non-toxic | Non-toxic | Non-toxic | Non-toxic | Non-toxic | Non-toxic | < 5 | –
COc1ccc(CNC(=O)Cn2cc(Cc3c[nH]c4ccccc34)nn2)cc1 | < 5 | < 5 | Non-toxic | < 5 | Non-toxic | Non-toxic | Non-toxic | Non-toxic | Non-toxic | Non-toxic | Non-toxic | 20 | –
O=C(NCCn1cc(Cc2c[nH]c3ccccc23)nn1)c1ccccc1 | < 5 | < 5 | Non-toxic | 23 | Non-toxic | Non-toxic | Non-toxic | Non-toxic | Non-toxic | Non-toxic | Non-toxic | < 5 | –
O=C(NCCn1cc(Cc2c[nH]c3ccccc23)nn1)c1ccccc1F | 35 | < 5 | Non-toxic | – | Non-toxic | Non-toxic | Non-toxic | Non-toxic | Non-toxic | Non-toxic | Non-toxic | 15 | Activity (Staphylococcus aureus [21]): <50%; Activity (Staphylococcus aureus [22]): Non-toxic; Activity (Staphylococcus aureus [23]): Non-toxic; Activity (Staphylococcus aureus [24]): Non-toxic; Activity (Staphylococcus aureus [25]): Non-toxic; Activity (Staphylococcus aureus [26]): Non-toxic; Activity (Staphylococcus aureus [27]): Non-toxic; Activity (Staphylococcus aureus [28]): Non-toxic

Source: ChEMBL document CHEMBL3217512, “Indole/triazole conjugates are selective inhibitors and inducers of bacterial biofilms” (Medchemcomm, 2013)
